Reference: ChEMBL document CHEMBL2424608, “Discovery of novel N-substituted carbazoles as neuroprotective agents with potent anti-oxidative activity” (Eur J Med Chem, 2013)
Active and inactive are the calls of the source. The calls are words filed in the database; no cut-off is given here.

What was measured:
[1] = tested on: HT-22; assay: Neuroprotective activity against mouse HT22 cells assessed as inhibition of HCA-induced cell injury pretreated at 3 uM for 30 mins measured after 24 hrs by MTT assay; format: functional
Method in brief: (§1)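 HT22 mouse hippocampal cells in DMEM/10% FBS at 37 °C, 5% CO2, seeded at 4000 cells/well. Compound (30 mM DMSO stock, diluted in medium) added 30 min before glutamate (2 mM) or HCA (500 µM), then 24 h exposure. Controls get vehicle. Viability by MTT (500 µg/mL, 1 h, 37 °C), DMSO solubilisation, A570 relative to control = 100%. n = 6.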

[2] = tested on: HT-22; assay: Neuroprotective activity against mouse HT22 cells assessed as inhibition of glutamate-induced cell injury pretreated at 30 uM for 30 mins measured after 24 hrs by MTT assay; format: functional; method in brief: as §1
[3] = tested on: HT-22; assay: Neuroprotective activity against mouse HT22 cells assessed as inhibition of HCA-induced cell injury pretreated at 30 uM for 30 mins measured after 24 hrs by MTT assay; format: functional; method in brief: as §1
[4] = tested on: HT-22; assay: Neuroprotective activity against mouse HT22 cells assessed as inhibition of HCA-induced cell injury pretreated at 10 uM for 30 mins measured after 24 hrs by MTT assay; format: functional; method in brief: as §1
[5] = tested on: HT-22; assay: Neuroprotective activity against mouse HT22 cells assessed as inhibition of glutamate-induced cell injury pretreated at 10 uM for 30 mins measured after 24 hrs by MTT assay; format: functional; method in brief: as §1
[6] = tested on: HT-22; assay: Neuroprotective activity against mouse HT22 cells assessed as inhibition of glutamate-induced cell injury pretreated at 3 uM for 30 mins measured after 24 hrs by MTT assay; format: functional; method in brief: as §1
[7] = tested on: HT-22; assay: Neuroprotective activity against mouse HT22 cells assessed as inhibition of glutamate-induced cell shrinkage and debris pretreated at 3 uM for 30 mins measured after 24 hrs by phase-contrast microscopy; format: functional, cell-based
Method in brief: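 HT22 cells get compound 30 min before glutamate (2 mM). Morphology is viewed by inverted phase-contrast microscopy.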

[8] = tested on: HT-22; assay: Cytotoxicity against mouse HT22 cells at 30 uM by LDH assay; format: cell-based; conditions: ht-22, 30 µM
Method in brief: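 HT22 cells given compound alone at 30 µM; cytotoxicity read by LDH release assay.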

[9] = tested on: HT-22; assay: Neuroprotective activity against mouse HT22 cells assessed as inhibition of glutamate-induced GSH depletion pretreated at 10 to 30 uM for 30 mins measured after 10 hrs by glutathione assay kit
[10] = tested on: HT-22; assay: Neuroprotective activity against mouse HT22 cells assessed as inhibition of glutamate-induced cell injury pretreated for 30 mins measured after 24 hrs by MTT assay; format: functional, cell-based; method in brief: as §1
[11] = tested on: HT-22; assay: Neuroprotective activity against mouse HT22 cells assessed as inhibition of glutamate-induced ROS production pretreated for 30 mins measured after 10 hrs by DHE-based fluorescence assay; format: functional, cell-based
Method in brief: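 HT22 cells get compound for 30 min, then glutamate (2 mM). After exposure, cells are washed with PBS pH 7.4 and loaded with DHE at 10 µM in serum-free DMEM for 30 min. Fluorescence microscopy plus plate-reader intensity at ex 485/em 595 nm.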

c1ccc(-n2c3ccccc3c3ccccc32)cc1
inhibition at 3 µM [1]: 0% | inhibition at 30 µM [2]: 6% | inhibition at 30 µM [3]: 5% | inhibition at 10 µM [4]: 0% | inhibition at 10 µM [5]: 7% | inhibition at 3 µM [6]: 0%

FC(F)(F)c1ccc(-n2c3ccccc3c3ccccc32)cc1
inhibition at 3 µM [1]: 0% | inhibition at 30 µM [2]: 68% | inhibition at 30 µM [3]: 80% | inhibition at 10 µM [4]: 10% | inhibition at 10 µM [5]: 14% | inhibition at 3 µM [6]: 0%

OCCCCn1c2ccccc2c2ccccc21
inhibition at 3 µM [1]: 0% | inhibition at 30 µM [2]: 4% | inhibition at 30 µM [3]: 12% | inhibition at 10 µM [4]: 1% | inhibition at 10 µM [5]: 1% | inhibition at 3 µM [6]: 0%

Cc1ccc(-n2c3ccccc3c3ccccc32)cc1
inhibition at 3 µM [1]: 0% | inhibition at 30 µM [2]: 0% | inhibition at 30 µM [3]: 0% | inhibition at 10 µM [4]: 0% | inhibition at 10 µM [5]: 0% | inhibition at 3 µM [6]: 0%

c1ccc2c(c1)c1ccccc1n2C1CCCCC1
inhibition at 3 µM [1]: 7% | inhibition at 30 µM [2]: 20% | inhibition at 30 µM [3]: 10% | inhibition at 10 µM [4]: 8% | inhibition at 10 µM [5]: 8% | inhibition at 3 µM [6]: 3%

Cc1ccc(S(=O)(=O)n2c3ccccc3c3ccc(C(F)(F)F)cc32)cc1
inhibition at 3 µM [1]: 0% | inhibition at 30 µM [2]: 42% | inhibition at 30 µM [3]: 38% | inhibition at 10 µM [4]: 6% | inhibition at 10 µM [5]: 10% | inhibition at 3 µM [6]: 0%

c1ccc2c(c1)oc1ccccc12
inhibition [2]: inactive | inhibition [3]: inactive

COc1ccc2c3ccccc3n(S(=O)(=O)c3ccc(C)cc3)c2c1
inhibition at 3 µM [1]: 0% | inhibition at 30 µM [2]: 4% | inhibition at 30 µM [3]: 0% | inhibition at 10 µM [4]: 0% | inhibition at 10 µM [5]: 2% | inhibition at 3 µM [6]: 0.8%

Fc1ccc(-n2c3ccccc3c3ccccc32)cc1
inhibition at 3 µM [1]: 0% | inhibition at 30 µM [2]: 0% | inhibition at 30 µM [3]: 0% | inhibition at 10 µM [4]: 0% | inhibition at 10 µM [5]: 0% | inhibition at 3 µM [6]: 0%

Cc1ccc(-n2c3ccccc3c3ccccc32)nc1
inhibition at 3 µM [1]: 0% | inhibition at 30 µM [2]: 5% | inhibition at 30 µM [3]: 12% | inhibition at 10 µM [4]: 5% | inhibition at 10 µM [5]: 0% | inhibition at 3 µM [6]: 0%

CCc1ccc(S(=O)(=O)n2c3ccccc3c3ccccc32)cc1
inhibition at 3 µM [1]: 0% | inhibition at 30 µM [2]: 28% | inhibition at 30 µM [3]: 30% | inhibition at 10 µM [4]: 6% | inhibition at 10 µM [5]: 3% | inhibition at 3 µM [6]: 0%

CCCCn1c2ccccc2c2ccccc21
inhibition at 3 µM [1]: 0% | inhibition at 30 µM [2]: 0% | inhibition at 30 µM [3]: 0% | inhibition at 10 µM [4]: 0% | inhibition at 10 µM [5]: 0% | inhibition at 3 µM [6]: 0%

CN(C)c1ccc(-n2c3ccccc3c3ccccc32)cc1
inhibition at 3 µM [1]: 0% | inhibition at 30 µM [2]: 77% | inhibition at 30 µM [3]: 81% | inhibition at 10 µM [4]: 30% | inhibition at 10 µM [5]: 40% | inhibition at 3 µM [6]: 20%

COc1ccc(-n2c3ccccc3c3ccccc32)cc1
inhibition at 3 µM [1]: 0% | inhibition at 30 µM [2]: 59% | inhibition at 30 µM [3]: 71% | inhibition at 10 µM [4]: 32% | inhibition at 10 µM [5]: 25% | inhibition at 3 µM [6]: 3%

Cc1ccc(S(=O)(=O)n2c3ccccc3c3ccc(C#N)cc32)cc1
inhibition at 3 µM [1]: 0% | inhibition at 30 µM [2]: 7% | inhibition at 30 µM [3]: 0% | inhibition at 10 µM [4]: 0% | inhibition at 10 µM [5]: 2% | inhibition at 3 µM [6]: 3%

CC(C)(C)c1ccc(-n2c3ccccc3c3ccccc32)cc1
inhibition at 3 µM [1]: 2% | inhibition at 30 µM [2]: 70% | inhibition at 30 µM [3]: 63% | inhibition at 10 µM [4]: 30% | inhibition at 10 µM [5]: 35% | inhibition at 3 µM [6]: 0%

Fc1cccc(-n2c3ccccc3c3ccccc32)c1
inhibition at 3 µM [1]: 0% | inhibition at 30 µM [2]: 0% | inhibition at 30 µM [3]: 0% | inhibition at 10 µM [4]: 0% | inhibition at 10 µM [5]: 0% | inhibition at 3 µM [6]: 0%

Brc1ccc(-n2c3ccccc3c3ccccc32)cc1
inhibition at 3 µM [1]: 0% | inhibition at 30 µM [2]: 0% | inhibition at 30 µM [3]: 0% | inhibition at 10 µM [4]: 0% | inhibition at 10 µM [5]: 0% | inhibition at 3 µM [6]: 0%

Cc1ccc(-n2c3ccccc3c3ccc4ccccc4c32)cc1
inhibition at 3 µM [1]: 0% | inhibition at 30 µM [2]: 0% | inhibition at 30 µM [3]: 0% | inhibition at 10 µM [4]: 0% | inhibition at 10 µM [5]: 0% | inhibition at 3 µM [6]: 0%

COc1ccc2c(c1)c1ccccc1n2-c1ccc(C(C)(C)C)cc1
inhibition at 3 µM [1]: 0% | inhibition at 30 µM [2]: 0% | inhibition at 30 µM [3]: 0% | inhibition at 10 µM [4]: 0% | inhibition at 10 µM [5]: 0% | inhibition at 3 µM [6]: 0%

Cc1ccc(S(=O)(=O)n2c3ccccc3c3ccccc32)cc1
inhibition at 3 µM [1]: 4% | inhibition at 30 µM [2]: 47% | inhibition at 30 µM [3]: 34% | inhibition at 10 µM [4]: 13% | inhibition at 10 µM [5]: 10% | inhibition at 3 µM [6]: 0%

COc1ccc2c(c1)c1ccccc1n2S(=O)(=O)c1ccc(C)cc1
inhibition at 3 µM [1]: 0% | inhibition at 30 µM [2]: 5.2% | inhibition at 30 µM [3]: 0% | inhibition at 10 µM [4]: 0% | inhibition at 10 µM [5]: 3% | inhibition at 3 µM [6]: 0%

Clc1ccc(-n2c3ccccc3c3ccccc32)cc1
inhibition at 3 µM [1]: 0% | inhibition at 30 µM [2]: 20% | inhibition at 30 µM [3]: 40% | inhibition at 10 µM [4]: 0% | inhibition at 10 µM [5]: 0% | inhibition at 3 µM [6]: 0%

Cc1ccc(-n2c3ccccc3c3ccc(-c4ccccc4)cc32)cc1
inhibition [7]: Active | inhibition at 3 µM [1]: 64% | inhibition at 30 µM [2]: 50% | inhibition at 30 µM [3]: 44% | Activity [8]: Non-toxic | inhibition [9]: inactive | inhibition [10]: Dose-dependent effect | inhibition at 10 µM [4]: 77% | inhibition at 10 µM [5]: 69% | inhibition [11]: Dose-dependent effect | inhibition at 3 µM [6]: 63%

c1ccc2c(c1)sc1ccccc12
inhibition [2]: inactive | inhibition [3]: inactive

Cc1ccc(S(=O)(=O)n2c3ccccc3c3ccc(-c4ccccc4)cc32)cc1
inhibition at 3 µM [1]: 11% | inhibition at 30 µM [2]: 30% | inhibition at 30 µM [3]: 30% | inhibition at 10 µM [4]: 18% | inhibition at 10 µM [5]: 19% | inhibition at 3 µM [6]: 12%

Cc1ccc(S(=O)(=O)n2c3ccccc3c3ccc4ccccc4c32)cc1
inhibition at 3 µM [1]: 18% | inhibition at 30 µM [2]: 26% | inhibition at 30 µM [3]: 30% | inhibition at 10 µM [4]: 30% | inhibition at 10 µM [5]: 16% | inhibition at 3 µM [6]: 4%
